The values that follow come from ChEMBL document CHEMBL5338743, “Identification of a Selective SCoR2 Inhibitor That Protects Against Acute Kidney Injury” (J Med Chem, 2023).

Test [1] concerns the target T1, Aldo-keto reductase family 1 member A1 (Homo sapiens) (UniProt P14550).
T1 sequence (whole entry): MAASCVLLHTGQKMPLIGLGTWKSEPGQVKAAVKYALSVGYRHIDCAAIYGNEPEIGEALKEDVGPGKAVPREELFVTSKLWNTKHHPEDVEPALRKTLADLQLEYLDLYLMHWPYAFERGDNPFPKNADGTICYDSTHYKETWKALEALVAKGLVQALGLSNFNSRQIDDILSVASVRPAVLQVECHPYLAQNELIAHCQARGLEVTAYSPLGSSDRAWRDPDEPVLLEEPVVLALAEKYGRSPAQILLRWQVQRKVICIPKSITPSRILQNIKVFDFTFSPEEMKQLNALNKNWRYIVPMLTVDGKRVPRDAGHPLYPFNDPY
Kind of test: Binding affinity to C-terminal 6His-tagged human recombinant SCoR2 AKR1A1 expressed in Escherichia coli BL21-CodonPlus competent cells assessed as thermal stability by measuring melting temperature at +/- 250 uM preincubated for 15 mins with NADPH followed by compound addition and measured after 30 mins by SYPRO orange dye based DSF analysis (reference value: 51.4 degreeC). The method in brief: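 5 μM protein with or without 250 μM NADPH or NADP⁺ and 250 μM inhibitor; cofactor preincubated 15 min, then inhibitor 30 min at room temperature. 10X SYPRO Orange added; temperature ramped 25–70°C in 0.3°C steps. DMSO-matched controls (1%); duplicates.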
A general note: In DSF a fluorescence change marks the thermal transition of the protein.

Test [2] relates to Mus musculus. In words: In vivo inhibition of AKR1B1 in mouse assessed as reduction in methyl glyoxylate metabolic activity in kidneys at 120 mg/kg body weight, ip administered as single dose into abdomen measured after 18 hrs. The test is classed as functional, organism-based.
The species entered for the next test is Homo sapiens. In words: Selectivity index, ratio of IC50 for inhibition of human recombinant AKR1B1 expressed in Escherichia coli BL21-CodonPlus competent cells to IC50 for inhibition of human recombinant SCoR2 expressed in Escherichia coli BL21-CodonPlus competent cells. The method in brief:
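Purified enzyme at 200 nM (SCoR2 with 100 μM SNO-CoA; AKR1B1 with 100 μM methylglyoxylate) in 50 mM phosphate pH 7.0 with serial inhibitor dilutions; started with 100 μM NADPH, 2 min. Rate from 340 nm decrease, normalized to 20 nM protein activity; IC50 fitted, n=3. Selectivity taken as AKR1B1/SCoR2 IC50 ratio.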

A short description of test [3]: In vivo inhibition of SCoR2 in ischemia/reperfusion induced acute kidney injury mouse model assessed as reduction in SNO-CoA metabolic activity in kidneys at 120 mg/kg, ip pretreated for 18 hrs followed by kidney injury surgery and measured after 24 hrs relative to control. The class given is functional. The note with it: time 42 hrs. The method in brief: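 Male mice (9–11 weeks, 25–28 g) dosed i.p. 18 h before renal ischemia–reperfusion surgery under isoflurane; kidneys taken 24 h after reperfusion. Kidney lysate SNO-CoA reductase activity measured with 200 μM SNO-CoA, 100 μM NADPH, 2 min, triplicate assays; DMSO-treated controls.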

For a further test, the system named is Kidney. In words: Effect on SCoR2 protein expression in kidney of ischemia/reperfusion induced acute kidney injury mouse model at 120 mg/kg, ip pretreated for 18 hrs followed by kidney injury surgery and measured after 24 hrs by Western blot analysis. The class given is functional, organism-based. As to conditions: time 42.0 hrs. The method in brief: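 Mice given 120 mg/kg i.p. 18 h before I/R surgery; kidneys collected 24 h post-surgery. SCoR2 protein measured by western blot (4–20% gels, overnight primary antibody at 4°C, HRP secondary, ECL) and quantified; n=6, DMSO controls.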

Test [4] concerns Mus musculus. Kind of test: Protection against ischemia/reperfusion induced acute kidney injury in mouse assessed as reduction in serum creatinine level at 120 mg/kg, ip pretreated for 18 hrs followed by kidney injury surgery and measured after 24 hrs. The test is classed as functional, organism-based. As to conditions: time 42.0 hrs. In short, it runs like this: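 Male mice (9–11 weeks, 25–28 g) given i.p. dose 18 h before ischemia–reperfusion AKI surgery under isoflurane; serum taken 24 h after reperfusion. Creatinine and BUN measured by a clinical laboratory; DMSO-treated controls.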

Test [5] has as its system Mus musculus. In words: Protection against ischemia/reperfusion induced acute kidney injury in mouse assessed as increase in SNO-PKM2 level in kidney at 120 mg/kg, ip pretreated for 18 hrs followed by kidney injury surgery and measured after 24 hrs by Western blot analysis. As to conditions: time 42.0 hrs. The test is classed as functional, organism-based. The method in brief:
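Kidneys from sham or I/R mice (120 mg/kg i.p. or DMSO) homogenized in HEN buffer with MMTS, then SDS/MMTS blocking at 50°C for 20 min and acetone-precipitated. 2 mg lysate captured on thiopropyl-Sepharose with 50 mM ascorbate, 4 h in the dark; no-ascorbate controls. PKM2 detected by western blot and normalized to input PKM2, n=3.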
(In general: In western blotting, separated proteins are transferred to a membrane and probed.)

The source made the active and inactive calls. The calls are words filed in the database; no cut-off is given here.

What is called Tm is the temperature at the midpoint of the melting transition. Usually inhibition in vivo stands for how much of the control response was suppressed.

In the case of `O=C1NC(=O)C2(N1)c1ccccc1-c1ccc(C3CC3)cc12` (configuration not stated), the Tm in test [1] came out at 53.4 °C. For the same compound, the inhibition entry with Mus musculus [2] is “inactive”. Moreover, the Ratio IC50 in the test filed under Homo sapiens came out at 9.7. The inhibition in vivo at 120 mg/kg in test [3] amounted to 80%. The outcome with Kidney was inactive. The outcome in the test with Mus musculus [4] and with Mus musculus [5] was Active.
